In ChEMBL document CHEMBL1140137, “Synthesis, ex vivo evaluation, and radiolabeling of potent 1,5-diphenylpyrrolidin-2-one cannabinoid subtype-1 receptor ligands as candidates for in vivo imaging” (J Med Chem, 2008):

Assays:
[1] = Drug uptake in Sprague-Dawley rat frontal cerebral cortex at 30 μg/kg, iv after 0.5 hrs
[2] = Drug uptake in Rimonabant pretreated Sprague-Dawley rat CB1 rich frontal cerebral cortex at […], iv after 0.25 hrs; assay type: ADME, organism-based; parameters: route intravenous; conditions: read-out: Drug uptake
Outline: (§1)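 Adult male Sprague-Dawley rats (225–250 g) were used, three per time point. […] Ligand was dosed at 30 μg/kg i.v. in intralipid/1% AcOH diluted with water. Frontal cortex was taken at 0.25–8 h, homogenized in MeCN/0.1% HCO2H, centrifuged, and the supernatant quantified by LC-MS (ng/g).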

Homo sapiens = organism: Homo sapiens; assay: Selectivity for human CB1 receptor over human CB2 receptor
Outline: (§2)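 GTPγ35S binding was read by anti-Gi antibody-capture scintillation proximity assay. Membranes came from CHO cells expressing human CB1 and from Sf9 cells expressing human CB2. Antagonist dose-responses were run against methanandamide at 80% efficacious dose. Kb = IC50/(1+[agonist]/EC50), with four-parameter fits. Values are the mean ± SEM of at least three independent determinations. Selectivity was taken from the CB1 and CB2 Kb values.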

[3] = Drug uptake in Sprague-Dawley rat frontal cerebral cortex at 30 μg/kg, iv after 8 hrs
[4] = molecular target: Cannabinoid receptor 2 (Homo sapiens) (UniProt P34972); assay: Antagonist activity at human CB2 receptor in Sf9 cells assessed as GTPgammaS binding; assay type: functional, cell-based
Chain of Cannabinoid receptor 2 (Homo sapiens) (P34972 whole entry): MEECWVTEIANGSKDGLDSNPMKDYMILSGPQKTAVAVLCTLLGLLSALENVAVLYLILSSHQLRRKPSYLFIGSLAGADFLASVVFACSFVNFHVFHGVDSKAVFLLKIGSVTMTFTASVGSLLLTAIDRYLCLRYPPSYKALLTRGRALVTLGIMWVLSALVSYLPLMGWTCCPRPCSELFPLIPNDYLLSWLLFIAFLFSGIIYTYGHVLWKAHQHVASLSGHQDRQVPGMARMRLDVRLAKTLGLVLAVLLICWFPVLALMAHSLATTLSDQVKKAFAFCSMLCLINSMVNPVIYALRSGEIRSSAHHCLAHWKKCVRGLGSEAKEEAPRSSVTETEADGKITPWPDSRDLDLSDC
Outline: as §2

[5] = Drug uptake in Sprague-Dawley rat frontal cerebral cortex at 30 μg/kg, iv after 0.25 hrs
[6] = Drug uptake in Rimonabant pretreated Sprague-Dawley rat CB1 rich frontal cerebral cortex at […], iv after 8 hrs; assay type: ADME, organism-based; parameters: route intravenous; conditions: read-out: Drug uptake
Outline: as §1

| concentration at 0.5 h [1] [ng/g] | concentration at 0.25 h [2] [ng/g] | Selectivity ratio (Homo sapiens) | concentration at 8 h [3] [ng/g] | Kb [4] [nM] | concentration at 0.25 h [5] [ng/g] | concentration at 8 h [6] [ng/g] | SMILES |
| --- | --- | --- | --- | --- | --- | --- | --- |
| 39.3 | 9.7 | 3580 | 8.2 | 669 |  |  | C[C@@H](N[C@@H]1C[C@H](c2cccc(OCF)c2)N(c2ccc(C(F)(F)F)cc2)C1=O)c1ccccc1 |
|  | 6.5 | > 19500 | 0.7 | > 8260 | 22 |  | C[C@@H](N[C@@H]1C[C@H](c2cccc(OCCF)c2)N(c2ccc(C(F)(F)F)cc2)C1=O)c1ccccc1 |
|  | 11.5 |  | 8.5 |  | 39 |  | COc1cccc([C@H]2C[C@@H](N[C@H](C)c3ccccc3)C(=O)N2c2ccc(C(F)(F)F)cc2)c1 [MEPPEP] |
| 48 | 17.3 | 2160 | 10.5 | 466 |  | 0.8 | COc1cccc([C@H]2C[C@@H](N[C@H](C)c3ccc(F)cc3)C(=O)N2c2ccc(C(F)(F)F)cc2)c1 |
